pKi: −log10 of the molar value.
Legend:
Type in all cases: cell-based
[1] = biological target: T1, GABA-A receptor; alpha-1/beta-3/gamma-2 (Homo sapiens) (UniProt P14867+P18507+P28472); assay: Efficacy was determined against gamma-aminobutyric acid A receptor, alpha 1 expressed in Xenopus oocytes; settings: Oocyte
Method in brief: (§1)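 Cloned human α1β3γ2, α2β3γ2 or α3β3γ2 receptors transiently expressed in Xenopus oocytes; two-electrode voltage clamp; modulation of GABA EC20 current by a single test-compound concentration (nM, given per value); means ± SEM, n = 3-7.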

[2] = biological target: T2, GABA-A receptor; alpha-3/beta-3/gamma-2 (Homo sapiens, UniProt P18507+P28472+P34903); assay: In vitro binding affinity against Gamma-aminobutyric acid A receptor, alpha 3 expressed in L(tk) cells by displacement of [3H]Ro-151788
T2 sequence (P18507 whole entry): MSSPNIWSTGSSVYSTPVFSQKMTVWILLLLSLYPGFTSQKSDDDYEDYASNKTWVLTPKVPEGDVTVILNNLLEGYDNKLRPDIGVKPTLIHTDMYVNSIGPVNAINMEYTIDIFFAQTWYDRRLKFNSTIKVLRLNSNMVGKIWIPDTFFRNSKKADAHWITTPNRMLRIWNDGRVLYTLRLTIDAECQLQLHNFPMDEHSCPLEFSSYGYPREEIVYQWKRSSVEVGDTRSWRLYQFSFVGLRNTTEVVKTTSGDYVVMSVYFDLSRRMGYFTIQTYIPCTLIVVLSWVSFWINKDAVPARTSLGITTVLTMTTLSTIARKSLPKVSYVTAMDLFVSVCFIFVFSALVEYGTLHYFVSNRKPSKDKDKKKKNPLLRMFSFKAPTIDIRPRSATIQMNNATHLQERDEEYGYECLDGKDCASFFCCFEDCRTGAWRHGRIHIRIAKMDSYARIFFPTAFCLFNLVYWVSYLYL
T2 sequence (P28472 whole entry): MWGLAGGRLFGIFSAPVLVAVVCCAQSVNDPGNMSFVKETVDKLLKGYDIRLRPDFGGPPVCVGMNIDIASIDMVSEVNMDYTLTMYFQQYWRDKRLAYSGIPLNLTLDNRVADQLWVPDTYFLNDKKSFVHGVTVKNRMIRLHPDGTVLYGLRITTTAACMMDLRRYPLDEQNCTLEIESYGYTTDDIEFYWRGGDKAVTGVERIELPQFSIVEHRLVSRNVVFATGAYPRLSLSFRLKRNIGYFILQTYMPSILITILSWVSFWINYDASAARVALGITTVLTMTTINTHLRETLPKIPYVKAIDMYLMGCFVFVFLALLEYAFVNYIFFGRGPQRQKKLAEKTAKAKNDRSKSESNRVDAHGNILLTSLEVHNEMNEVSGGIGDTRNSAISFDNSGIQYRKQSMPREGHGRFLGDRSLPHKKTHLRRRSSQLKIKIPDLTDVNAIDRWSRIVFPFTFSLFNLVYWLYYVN
T2 sequence (P34903 whole entry): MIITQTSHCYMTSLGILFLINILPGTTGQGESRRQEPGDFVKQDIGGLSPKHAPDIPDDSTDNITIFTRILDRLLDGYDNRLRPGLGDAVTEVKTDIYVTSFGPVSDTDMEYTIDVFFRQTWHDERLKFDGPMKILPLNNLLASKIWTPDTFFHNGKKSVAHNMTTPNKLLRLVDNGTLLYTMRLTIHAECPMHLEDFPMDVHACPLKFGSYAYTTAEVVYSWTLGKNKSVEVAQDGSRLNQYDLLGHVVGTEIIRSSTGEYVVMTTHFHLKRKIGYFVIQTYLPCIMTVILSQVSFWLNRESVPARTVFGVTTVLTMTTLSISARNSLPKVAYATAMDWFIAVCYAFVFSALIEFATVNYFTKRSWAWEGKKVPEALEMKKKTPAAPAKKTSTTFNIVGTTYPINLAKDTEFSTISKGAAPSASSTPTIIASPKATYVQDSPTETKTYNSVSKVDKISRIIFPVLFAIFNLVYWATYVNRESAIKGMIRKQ
Method in brief: (§2)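 Binding to cloned human α1β3γ2, α2β3γ2 or α3β3γ2 receptors stably expressed in L(tk-) cells, measured as displacement of [3H]Ro15-1788; means ± SEM, n = 3-7.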

[3] = biological target: T3, GABA-A receptor; alpha-1/beta-3/gamma-2 (Homo sapiens, UniProt P14867+P18507+P28472); assay: In vitro binding affinity against gamma-aminobutyric acid A receptor, alpha 1 expressed in L(tk) cells by displacement of [3H]Ro-151788; method in brief: as §2
T3 sequence (P14867 whole entry): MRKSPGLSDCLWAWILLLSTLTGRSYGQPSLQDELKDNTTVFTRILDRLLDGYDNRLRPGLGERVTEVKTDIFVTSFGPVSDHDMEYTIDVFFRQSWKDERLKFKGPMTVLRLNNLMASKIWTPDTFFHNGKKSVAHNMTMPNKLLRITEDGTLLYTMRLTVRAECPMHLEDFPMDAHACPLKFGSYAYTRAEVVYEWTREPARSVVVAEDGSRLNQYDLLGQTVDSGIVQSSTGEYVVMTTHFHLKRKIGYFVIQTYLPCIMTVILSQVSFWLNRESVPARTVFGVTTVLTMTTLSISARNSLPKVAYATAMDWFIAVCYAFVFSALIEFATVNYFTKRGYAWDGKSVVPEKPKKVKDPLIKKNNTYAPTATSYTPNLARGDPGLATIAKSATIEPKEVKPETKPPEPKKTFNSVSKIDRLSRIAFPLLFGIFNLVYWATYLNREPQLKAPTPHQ
T3 sequence (P18507 whole entry): T2 sequence (P18507 whole entry)
T3 sequence (P28472 whole entry): T2 sequence (P28472 whole entry)

[4] = biological target: T4, GABA-A receptor; alpha-3/beta-3/gamma-2 (Homo sapiens) (UniProt P18507+P28472+P34903); assay: Efficacy was determined against Gamma-aminobutyric acid A receptor, alpha 3 expressed in Xenopus oocytes; settings: Oocyte; method in brief: as §1
[5] = biological target: T1, GABA-A receptor; alpha-1/beta-3/gamma-2 (Homo sapiens); assay: Efficacy against human GABA-A receptor alpha-1-beta-3-gamma-2 subunits expressed in L(tk-) cells by whole-cell patch-clamp
Method in brief: (§3)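 Whole-cell patch-clamp of L(tk-) cells stably expressing cloned human α1β3γ2, α2β3γ2 or α3β3γ2 receptors; full concentration-effect curves built; means ± SEM, n = 3-7.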

[6] = biological target: T4, GABA-A receptor; alpha-3/beta-3/gamma-2 (Homo sapiens); assay: Efficacy against human GABA-A receptor alpha-3-beta-3-gamma-2 subunits expressed in L(tk-) cells by whole-cell patch-clamp; method in brief: as §3
[7] = biological target: T5, GABA-A receptor; alpha-2/beta-3/gamma-2 (Homo sapiens) (UniProt P18507+P28472+P47869); assay: Efficacy against human GABA-A receptor alpha-2-beta-3-gamma-2 subunits expressed in L(tk-) cells by whole-cell patch-clamp; method in brief: as §3
[8] = biological target: T6, GABA-A receptor; alpha-2/beta-3/gamma-2 (Homo sapiens, UniProt P18507+P28472+P47869); assay: In vitro displacement of [3H]Ro-151788 from human GABA-A receptor alpha-2-beta-3-gamma-2 subunits expressed in L(tk-) cells; method in brief: as §2
T6 sequence (P18507 whole entry): T2 sequence (P18507 whole entry)
T6 sequence (P28472 whole entry): T2 sequence (P28472 whole entry)
T6 sequence (P47869 whole entry): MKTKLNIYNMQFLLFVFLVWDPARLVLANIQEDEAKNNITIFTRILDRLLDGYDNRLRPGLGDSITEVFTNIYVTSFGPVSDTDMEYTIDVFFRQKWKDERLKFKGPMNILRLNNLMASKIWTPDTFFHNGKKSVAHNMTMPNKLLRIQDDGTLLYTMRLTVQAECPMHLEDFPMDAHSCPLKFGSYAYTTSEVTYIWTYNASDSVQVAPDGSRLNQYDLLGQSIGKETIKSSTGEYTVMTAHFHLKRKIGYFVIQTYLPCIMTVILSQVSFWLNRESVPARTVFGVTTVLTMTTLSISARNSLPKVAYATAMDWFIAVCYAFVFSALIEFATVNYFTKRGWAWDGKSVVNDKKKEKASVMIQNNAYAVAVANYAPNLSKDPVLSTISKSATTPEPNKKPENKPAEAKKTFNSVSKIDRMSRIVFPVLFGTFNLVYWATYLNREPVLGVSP

[9] = biological target: T5, GABA-A receptor; alpha-2/beta-3/gamma-2 (Homo sapiens); assay: Efficacy relative to GABA EC20 against human GABA-A receptor alpha-2-beta-3-gamma-2 subunits expressed in Xenopus oocytes; settings: Oocyte; method in brief: as §1
[10] = biological target: T2, GABA-A receptor; alpha-3/beta-3/gamma-2; assay: In vitro displacement of [3H]Ro-151788 from human GABA-A receptor alpha-3-beta-3-gamma-2 subunits expressed in L(tk-) cells; method in brief: as §2

Row | Efficacy [1] [%] | pKi [2] | pKi [3] | Efficacy [4] [%] | Efficacy [5] [%] | Efficacy [6] [%] | Efficacy [7] [%] | pKi [8] | Efficacy [9] [%] | pKi [10] | SMILES
1 | 49 | 8.27 | 8.50 | 2.3 |  |  |  |  |  |  | O=C(Cc1cccnc1)N1CCC2N=Cc3c(nn(-c4ccc(Cl)cc4)c3O)C2C1 (centres undefined)
2 | 19 | 8.95 | 9.36 | 51 |  |  |  |  |  |  | Oc1c2c(nn1-c1ccc(Cl)cc1)C1CCCC1N=C2 (centres undefined)
3 | 111 | 8.13 | 9.35 | 123 |  |  |  |  |  |  | Oc1c2c(nn1-c1ccc(Cl)cc1)C1CN(CC3CC3)CCC1N=C2 (centres undefined)
4 | 131 | 9.25 | 9.74 | 199 |  |  |  |  |  |  | Oc1c2c(nn1-c1ccc(Cl)cc1)C1CN(Cc3ccncc3)CCC1N=C2 (centres undefined)
5 | 23 | 8.37 | 8.97 | 87 |  |  |  |  |  |  | Oc1c2c(nn1-c1ccc(Cl)cc1)C1CCCCCC1N=C2 (centres undefined)
6 | 11 | 8.19 | 8.81 | 32 |  |  |  |  |  |  | Oc1c2c(nn1-c1ccc(OC(F)F)cc1)C1COCCC1N=C2 (centres undefined)

Further lines, the compound ahead of its results:

Row | SMILES | Efficacy [1] [%] | pKi [2] | pKi [3] | Efficacy [4] [%] | Efficacy [5] [%] | Efficacy [6] [%] | Efficacy [7] [%] | pKi [8] | Efficacy [9] [%] | pKi [10]
7 | Oc1c2cnc3c(c2nn1-c1ccc(F)cc1)CCCC3 | -2 | 9.19 | 9.54 | 33 |  |  |  |  |  | 
8 | Oc1c2c(nn1-c1ccc(OC(F)F)cc1)C1CSCCC1N=C2 (centres undefined) | 9 | 9.05 | 9.42 | 25 |  |  |  |  |  | 
9 | Oc1c2cnc3c(c2nn1-c1ccc(OC(F)F)cc1)CCCC3 | 21 | 8.65 | 9.00 | 56 | 2 | 34 |  |  |  | 
10 | O=c1c2c[nH]c3c(c-2nn1-c1ccc(Cl)cc1)CCCC3 | 12 | 8.99 | 9.72 | 93 | 17 | 70 | 43 | 9.11 | 61 | 
11 | Oc1c2cnc3c(c2nn1-c1ccccn1)CCCC3 | -39 | 8.94 | 9.24 | -7 |  |  |  |  |  | 
12 | Oc1c2cnc3c(c2nn1-c1ccc(OC(F)(F)F)cc1)CCCC3 | 14 | 8.33 | 8.13 | 35 |  |  |  |  |  | 
13 | Oc1c2cnc3c(c2nn1-c1ccc(OC2CC2)cc1)CCCC3 | 19 |  | 8.95 | 62 | -4.3 | 54 |  |  |  | 8.66
14 | COc1ccc(-n2nc3c4c(ncc3c2O)CCCC4)cc1 | 15 | 9.21 | 9.51 | 55 |  |  |  |  |  | 
15 | Oc1c2cnc3c(c2nn1-c1ccc(OC2CCC2)cc1)CCCC3 | 49 | 8.59 | 8.89 | 36 |  |  |  |  |  | 

— ChEMBL document CHEMBL1149231, “2,5-Dihydropyrazolo[4,3-c]pyridin-3-ones: functionally selective benzodiazepine binding site ligands on the GABAA receptor” (Bioorg Med Chem Lett, 2004)
